Only some compounds are listed: those with a hit (about 3.1% of all), similar ones and a draw of the others.
KCNK9 inh – inhibitors of human KCNK9 two-pore domain potassium channel | Q9NPC2 | HEK293 KCNK9, FluxOR thallium flux fluorescence; active compounds read low | B-score at 10 µM | 310,000 tested, 1.2% active | AID 488922;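 active means ratio B-score over 3 SD below the library mean, with starting fluorescence within 5 SD of its mean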;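 further: negative B-score means less thallium flux so channel inhibition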
KCNQ1 inh – blocks the human KCNQ1 potassium channel | AID 2642 | CHO-K1 KCNQ1, FluxOR thallium flux fluorescence; active compounds read high | B-score at 10 µM | 310,000 tested, 1.3% active;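 active means compounds whose thallium flux B-score, printed positive for inhibition, exceeds three library SD while starting fluorescence stays within three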;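 further: channel opened by potassium depolarization with thallium stimulus after 20 min compound exposure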
hERG rescue – shields human hERG channel from block by proarrhythmic agents | AID 1511 | Q12809 | 310,000 tested, 0.51% active | activation (rescue from dofetilide block), less the hit threshold, % at 10 µM | CHO-hERG, FluxOR thallium flux, dofetilide IC70 present;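 active means activation above the mean of controls blocked by dofetilide plus 5 SD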;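 further: thallium influx through hERG after potassium depolarization seen as dye fluorescence rise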
KCNK3 block – human KCNK3 channel inhibition, primary screen | O14649 | CHO-KCNK3 thallium flux, FluxOR fluorescence; active compounds read low | B-score at 10 µM | 340,000 tested, 0.84% active | AID 602410;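 active means B-score under library mean minus 4 SD, starting fluorescence ratio at most library mean plus 5 SD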;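 further: more negative B-score means stronger inhibition of thallium flux through KCNK3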
KCNQ1 pot – potentiates or activates the human KCNQ1 potassium channel; AID 2648; B-score at 10 µM; P51787; CHO-K1 KCNQ1, thallium flux FluxOR fluorescence; active compounds read high; 310,000 tested, 0.35% active;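 active means fluorescence ratio B-score, a plate-corrected score, at least three library SD, with initial intensity B-score within 5 SD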
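assay system = KCNQ1-transfected CHO-K1 cells | medium = assay buffer with matched DMSO | probe or stimulus = depolarizing K+/Tl+ stimulus, K2SO4 and Tl2SO4 each 12.5 mM in 5x stock | dosing = single dose | incubation = dye 90 min, compound 20 min, room temperature | detection = kinetic FluxOR fluorescence, 10 s baseline plus 110 s post-stimulus | evaluation = ratio B score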
KCNK9 inh conf – confirmation of human KCNK9 potassium channel inhibitors. shares compounds with KCNK9 inh. HEK293 KCNK9 cells, FluxOR thallium flux fluorescence. inhibition, % at 10 µM. 4,900 tested, 43% active;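 active means thallium signal inhibited by more than 5 SD of the compound-free buffer control wells, on both duplicate plates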;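 further: 0% = assay buffer control wells without compound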
Kir21 sel – tests whether KCNK9 modulators also affect mouse Kir2.1; 4,900 tested, 4% active; AID 492993; shares compounds with KCNK9 inh; Kir2.1 cells, FluxOR thallium flux fluorescence; inhibition, % at 10 µM;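 active means thallium signal drop more than 5 SD beyond the mean of the no-compound control wells, seen in both duplicate plates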;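 further: signal is fluorescence rise after thallium addition divided by baseline fluorescence; plate controls were assay buffer only for no effect and full block by chlorpromazine control for full effect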
Target sequence (P35561 whole entry, looked up): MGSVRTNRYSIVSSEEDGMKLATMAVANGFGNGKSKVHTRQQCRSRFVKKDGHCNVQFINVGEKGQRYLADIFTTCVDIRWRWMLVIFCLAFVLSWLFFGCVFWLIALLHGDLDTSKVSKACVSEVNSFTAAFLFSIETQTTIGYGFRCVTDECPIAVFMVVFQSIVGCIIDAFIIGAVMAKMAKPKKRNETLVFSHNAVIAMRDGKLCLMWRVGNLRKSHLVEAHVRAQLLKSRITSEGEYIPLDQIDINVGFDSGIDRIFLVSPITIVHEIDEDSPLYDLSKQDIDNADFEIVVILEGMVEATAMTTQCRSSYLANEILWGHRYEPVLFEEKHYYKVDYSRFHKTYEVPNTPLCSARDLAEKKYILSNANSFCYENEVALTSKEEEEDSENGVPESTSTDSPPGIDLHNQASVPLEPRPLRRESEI
KCNK9 uninduced – second check of KCNK9 modulator effects in non-induced HEK293 cells | shares compounds with KCNK9 inh | FluxOR thallium flux | inhibition, % at 10 µM | 4,900 tested, 40% active | AID 492997;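 active means thallium signal drop beyond 5 SD of the untreated control mean, on both duplicate plates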;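 further: plate controls were buffer only IC0 wells for no effect and SID17386958 at its maximal inhibitory level for full effect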
* hit, by the source's call.

Screening CCC(C)(C)n1nnnc1C(c1ccc(O)c(OC)c1)N1CCN(c2nc3ccccc3s2)CC1 (configuration not stated) returned KCNK9 inh -15*, KCNQ1 inh inactive, hERG rescue -9, KCNK3 block inactive, KCNQ1 pot inactive, KCNK9 inh conf 46%*, Kir21 sel inactive and KCNK9 uninduced 28%*.
Screening CC(=O)Nc1sc2c(c1C#N)CCC(C)C2 (configuration not stated) returned KCNK9 inh inactive, KCNQ1 inh inactive, hERG rescue -6, KCNK3 block inactive and KCNQ1 pot inactive.
`O=C(NC(C(=O)N/N=C/c1cccnc1)c1n[nH]c(=O)c2ccccc12)c1ccccc1` (configuration not stated) gave KCNK9 inh inactive, KCNQ1 inh inactive, hERG rescue -11, KCNK3 block inactive and KCNQ1 pot inactive.
For CCC(=O)Nc1ccc(/C(C)=N\NC(=O)c2ccc(C)s2)cc1 the results were KCNK9 inh inactive, KCNQ1 inh inactive, hERG rescue -1, KCNK3 block inactive and KCNQ1 pot inactive.
`CSCCC(NC(=O)c1ccc(Cl)cc1Cl)C(=O)NCC(c1cccs1)N(C)C` (configuration not stated) gave KCNK3 block inactive.
Screening COC(=O)c1sc(NC(=O)COc2ccc(OC)cc2)nc1C returned KCNK9 inh inactive, KCNQ1 inh inactive, hERG rescue -1, KCNK3 block inactive and KCNQ1 pot inactive.
For O=C1c2cc(O)cc(O)c2C(=O)c2c1cc(O)c([C@@H](CO)CCO)c2O the results were KCNK9 inh inactive, KCNQ1 inh inactive, hERG rescue -21, KCNK3 block inactive and KCNQ1 pot inactive.
For O=S(=O)(Nc1ncnc2scc(-c3ccc(F)cc3)c12)c1cc(F)ccc1F the results were KCNK9 inh inactive, KCNQ1 inh 6*, hERG rescue -19, KCNK3 block inactive, KCNQ1 pot inactive, KCNK9 inh conf inactive, Kir21 sel inactive and KCNK9 uninduced inactive.
`Cc1cc2c(cc1S(=O)(=O)N1CCN(c3cccc(C)c3C)CC1)OCCN2C` gave KCNK9 inh inactive, KCNQ1 inh inactive, hERG rescue -8, KCNK3 block inactive, KCNQ1 pot inactive, KCNK9 inh conf inactive, Kir21 sel inactive and KCNK9 uninduced inactive.
For Cc1cc(OCCN2CCC(Cc3ccccc3)CC2)ccc1[N+](=O)[O-] the results were KCNK9 inh inactive, KCNQ1 inh inactive, hERG rescue -13, KCNK3 block inactive, KCNQ1 pot inactive, KCNK9 inh conf inactive, Kir21 sel inactive and KCNK9 uninduced inactive.
`COc1ccc(OC)c(S(=O)(=O)Nc2cccc3ccc(O)cc23)c1` gave KCNK9 inh inactive, KCNQ1 inh inactive, hERG rescue -3, KCNK3 block inactive and KCNQ1 pot inactive.
`COc1ccc(C(C)=O)cc1CSc1nc2ccccc2c(=O)n1-c1ccccc1C` gave KCNK9 inh -9*, KCNQ1 inh inactive, hERG rescue -5, KCNK3 block inactive, KCNQ1 pot inactive, KCNK9 inh conf 32%*, Kir21 sel inactive and KCNK9 uninduced 32%*.
For CC1(C)NC(=O)N(CC(O)COc2ccccc2C(=O)Nc2ccccc2)C1=O (configuration not stated) the results were KCNK9 inh -15*, KCNQ1 inh inactive, hERG rescue -6, KCNK3 block inactive, KCNQ1 pot inactive, KCNK9 inh conf 58%*, Kir21 sel inactive and KCNK9 uninduced inactive.
For COc1ccc(NC(=O)c2cc(-c3cccnc3)nc3c(C)c(C)ccc23)c(OC)c1 the results were KCNK9 inh inactive, KCNQ1 inh inactive, hERG rescue -18, KCNK3 block inactive, KCNQ1 pot inactive, KCNK9 inh conf inactive, Kir21 sel inactive and KCNK9 uninduced inactive.
Screening Cc1ccc(C2(c3noc(CN4CCC(c5ccncc5)CC4)n3)CCCC2)cc1 returned KCNK9 inh inactive, KCNQ1 inh inactive, hERG rescue -22, KCNK3 block inactive, KCNQ1 pot inactive, KCNK9 inh conf inactive, Kir21 sel inactive and KCNK9 uninduced inactive.
For CCn1ncc([C@@H]2C[C@H]3CN(Cc4cccc(Cl)c4)C(=O)[C@]34CCCN24)c1C the results were KCNK9 inh inactive, KCNQ1 inh inactive, hERG rescue -12, KCNK3 block inactive and KCNQ1 pot inactive.
